Bioassay records: PubChem, several laboratories
Shown are actives, neighbours in structure and some others; about 2.4% of the full set was active somewhere.
MPTP inh – mitochondrial permeability transition pore inhibitors, primary screen, biochemical, isolated mouse mitochondria, absorbance; Ca2+ swelling absorbance, 30 min; inhibition, % at 10 µM; 360,000 compounds, 1.4% hits;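 active means inhibition of 50% or more, scaled per plate between neutral and stimulator controls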
Jurkat NFkB inh – inhibitors of induced NF-kB luciferase reporter, primary screen, TCR NF-kB activation inhibitor project, cell-based, luminescence, uHTS. Jurkat, PMA/ionomycin-induced NF-kB luciferase reporter. inhibition, % at 4 µM. 330,000 compounds, 0.53% hits. AID 435003, 2010; in the data active means inhibition above about 50%
NR2E3 ag-1 – inhibitors of NR2E3-RetCOR corepressor binding, primary screen, NR2E3 agonist project, biochemical, TR-FRET, GST-NR2E3, biotin-RetCOR; Photoreceptor-specific nuclear receptor (Homo sapiens), Q9Y5X4; 1536-well; inhibition of corepressor binding, % at 4.78 µM; 320,000 compounds, 0.12% hits; AID 2300, 2010;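 active means percent inhibition above the cutoff of mean plus 3 SD of all tested compounds, set per screening campaign, cut at about 20% in these data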
Target sequence (Q9Y5X4 whole entry, looked up): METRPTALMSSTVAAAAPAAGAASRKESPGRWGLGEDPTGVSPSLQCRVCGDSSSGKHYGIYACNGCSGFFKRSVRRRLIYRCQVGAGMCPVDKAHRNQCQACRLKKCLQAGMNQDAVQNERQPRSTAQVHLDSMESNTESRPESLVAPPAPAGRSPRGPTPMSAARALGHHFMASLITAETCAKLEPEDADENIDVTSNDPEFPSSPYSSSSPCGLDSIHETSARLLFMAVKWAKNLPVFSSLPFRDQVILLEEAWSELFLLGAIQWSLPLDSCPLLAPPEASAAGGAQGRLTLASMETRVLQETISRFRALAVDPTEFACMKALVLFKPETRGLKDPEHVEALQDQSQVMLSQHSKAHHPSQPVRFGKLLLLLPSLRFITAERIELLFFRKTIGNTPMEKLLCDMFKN
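Test system: GST-NR2E3 and biotin-RetCOR proteins | Quantity: 1.35 nM GST-tagged NR2E3 final | Medium: Tris pH 7.5 | Also added: 7 nM biotin-RetCOR | Dosing: Compound at 4.8 µM, single dose | Timing: 5 h at 4 °C | Detection: Time-resolved FRET | Read-out basis: Percent inhibition | Benchmarks: Biotin wells as high control, 0.6% DMSO wells as low control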
aDG glyco act – activators of alpha-DG glycosylation, primary screen, uHTS, Pro5-aDG cells, AlphaScreen. alpha-DG glycosylation AlphaScreen (IIH6); 0% Pro5, 100% B10-LARGE cell signal. activation, % at 10 µM. 360,000 compounds, 0.22% hits. AID 624168, 2012;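 active means activation of at least 8% versus controls, or a plate z-score of at least 8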;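 further: Pro5 are CHO cells carrying HIG-tagged alpha-DG that lacks glycosylation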
NR2E3 ag-2 – NR2E3 agonists in two-hybrid cells, primary screen, cell-based, luminescence, CHO-S, Gal4-NCOR/VP16-NR2E3; 360,000 compounds, 0.35% hits; Photoreceptor-specific nuclear receptor (Homo sapiens), Q9Y5X4; luciferase; AID 602229, 2012; inhibition of corepressor binding, % at 3.98 µM;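 active means inhibition above the mean of all tested compounds plus 3 SD, cut at about 70% in these data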;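 further: higher means lower luciferase signal from less NR2E3 corepressor binding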
697 NFkB inh – inhibitors of PMA/ionomycin-induced NF-kB reporter, 697 cells, primary screen, B-cell NF-kB inhibitor project, cell-based, luminescence, uHTS | 330,000 compounds, 0.33% hits | AID 435022, 2010 | 697 B-cell NF-kB luciferase reporter, 16 h | inhibition, % at 4 µM; in the data active means inhibition above about 35%
Rh123 counter – fluorescence retest of MPTP screen hits in isolated mitochondria, single concentration. shares compounds with MPTP inh. membrane potential, Rhodamine 123 fluorescence. inhibition, % at 10 µM. 5,000 compounds, 78% hits. AID 624504, 2012; in the data active means inhibition above about 22%
MPTP swell DR – mitochondrial permeability transition pore inhibitors, dose response, biochemical, absorbance, uHTS hits; shares compounds with MPTP inh; isolated mitochondria swelling; IC50, µM; 780 compounds, 58% hits; AID 651561, 2012; in the data active means IC50 below about 20 µM
MPTP cs DR – fluorescent counter-screen in isolated mitochondria, dose response, counter-screen for MPTP inhibitor project, biochemical, fluorescence, uHTS hits | AID 651564, 2012 | 780 compounds, 49% hits | isolated mitochondria counterscreen, fluorescence read-out | IC50, µM | shares compounds with MPTP inh; in the data active means IC50 below about 80 µM
A number is an active result; - = inactive; . = no result given.

SMILES	MPTP inh	Jurkat NFkB inh	NR2E3 ag-1	aDG glyco act	NR2E3 ag-2	697 NFkB inh	Rh123 counter	others
O=C1NC[C@H](Cc2ccc(O)cc2)N(CCc2cccc(F)c2)C1=O	-	.	.	-	-	.	.
CC(CCc1ccccc1)NC(=O)COC(=O)c1cc(NS(=O)(=O)c2ccc(Cl)c([N+](=O)[O-])c2)ccc1O (stereo unspecified)	100	-	-	-	-	-	89
COc1ccc(S(=O)(=O)N2CCOCC2)cc1NC(=O)CN1C(=O)CN(C)C1=O	-	-	.	-	-	-	.
Cc1ccc(SCCC(=O)Nc2ccc(Br)c(C)c2)cc1	86	-	-	-	-	-	92
CN1CCC(N2CCN(C3CN(Cc4ccccc4)S(=O)(=O)C3)CC2)CC1 (stereo unspecified)	-	.	.	-	-	.	.
O=[N+]([O-])c1cccc(S(=O)(=O)NCc2ccncc2)c1	81.7	-	-	-	-	-	60.4
Nc1cc2c(cc1[N+](=O)[O-])-c1ccccc1C2=NO	-	.	.	-	-	.	.
O=C(CCN1C(=O)/C(=C/c2ccccc2)SC1=S)NCCCN1CCOCC1	74	-	-	-	-	-	-	MPTP swell DR=-;MPTP cs DR=63
S=C(NC1CCCCC1)N(CCc1nc2ccccc2[nH]1)C1CCCC1	65	-	-	-	-	-	79
O=C(N/N=C1/C(=O)c2cccc3cccc1c23)c1ccc(Cl)cc1	57	-	-	-	-	-	-
Cc1cc(/C(N)=N/OC(=O)Nc2cccc(C(F)(F)F)c2)no1	72	-	-	-	-	-	88
COc1ccc(-c2nc3c4c(ncn3n2)-c2ccccc2CC42CCCC2)cc1	78	-	-	-	-	-	-	MPTP swell DR=-;MPTP cs DR=-
Cc1cc(C)c(-c2csc(Cc3nc(-c4cc5ccccc5oc4=O)cs3)n2)cc1C	53	-	-	-	-	-	-	MPTP swell DR=6.3;MPTP cs DR=7.8
O=S(=O)(c1ccc(F)c(F)c1F)N1CCN(c2ncnc3sccc23)CC1	68.2	-	.	-	-	-	86.6
COc1ccc(NS(=O)(=O)c2ccc(N/N=C(\C)c3ccncc3)c([N+](=O)[O-])c2)cc1	68	-	-	-	-	-	20
CCOc1ccccc1NC(=O)c1ccc2c(O)c(S(=O)(=O)c3ccccc3)c(=O)[nH]c2c1	-	.	.	-	-	.	.
Cc1ccc(Cl)cc1-c1cc(C(=O)NCc2ccc(C(F)(F)F)cc2)[nH]n1	51.8	.	.	-	-	.	96.4
C=CCOC(=O)C1=C(C)NC(SCC(=O)Nc2ccccc2)=C(C#N)C1c1ccco1 (stereo unspecified)	63.8	-	-	-	-	-	67.8
CCOC(=O)c1c(C)oc(NC(=O)COc2ccc(Cl)cc2C)c1C#N	70	-	-	-	-	-	51
COc1ccc(Cl)cc1S(=O)(=O)NC(C)C(=O)NCc1cccnc1 (stereo unspecified)	-	-	-	-	-	-	.
O=C(Nc1ccc2ccccc2c1)c1cn(-c2ccccc2)nc1-c1cccs1	69.6	-	-	-	-	-	70.4
CC(C)(C)CC(C)(C)NCC(O)COc1c(F)cc(Br)cc1F (stereo unspecified)	102	-	-	-	-	-	-	MPTP swell DR=7.1;MPTP cs DR=57
CCc1ccccc1NC(=O)Cn1ccn(-c2ccc(OC)cc2)c(=O)c1=O	-	-	-	-	-	-	.
CC1CCc2c(sc(NC(=O)c3c([N+](=O)[O-])cnn3C)c2C(N)=O)C1 (stereo unspecified)	-	-	.	-	-	-	.
O=S(=O)(CCNC1CC1)NC1CCCCC1	-	.	.	-	-	.	.
SMILES	MPTP inh	Jurkat NFkB inh	NR2E3 ag-1	aDG glyco act	NR2E3 ag-2	697 NFkB inh	Rh123 counter	others
COC(=O)c1ccc(CSC2=NC[C@@H]3[C@@H]4C(=O)N(C)C(=O)[C@@H]4[C@](C)(C(=O)OC)N23)cc1	-	.	.	-	-	-	.
COc1ccc2c(c1)C=C(CN1CCC(CO)(CCc3ccccc3)CC1)CO2	-	-	-	-	-	-	.
C1CCC(C(CC2CCCCN2)C2CCCCC2)CC1 (stereo unspecified)	82	-	-	-	-	-	-
O=C(Cn1cnc2ccccc2c1=O)NCCC(=O)Nc1ccccc1C(F)(F)F	-	-	-	-	-	-	.
CC(C)CC1NC(=O)N(CC(=O)Nc2cccc(Br)c2)C1=O (stereo unspecified)	-	-	-	-	-	-	.
COC(=O)C1CCN(Cc2ccc(OCCCN3CCN(c4ccc([N+](=O)[O-])cc4)CC3)cc2)CC1	96	-	-	-	-	-	82
COc1ccc(OCCCCc2c(C)n[nH]c2C)cc1	51	-	-	-	-	-	36
Cc1ccc(Cl)cc1-c1cc(C(=O)Nc2ccc(F)cc2)[nH]n1	64	.	.	-	-	.	96
Cc1cc(Cn2nc(-c3ccccc3)cc2C(=O)NCc2cccc(C(F)(F)F)c2)on1	63	-	-	-	-	-	98
O=C(/C(=C/c1ccc(Cl)cc1)c1nc2ccccc2[nH]1)c1cccs1	65.5	-	-	-	-	-	75.4
Cc1ccc2c(c1)C=CC(C#N)N2C(=O)Oc1ccccc1 (stereo unspecified)	-	.	.	-	-	.	.
Nc1nc2ccccc2cc1C(=O)NCc1ccc(-c2ccccc2)cc1	105.8	.	.	-	.	.	102.9
CCCCNS(=O)(=O)c1ccc(S(=O)(=O)NCc2ccncc2)cc1	80.0	-	-	-	-	-	70.3
Cc1ccc(NC(=O)CSc2ccccc2)cc1S(=O)(=O)N1CCCCC1	-	-	-	-	-	-	.
Cc1cc(C)c2nc(SCCc3ccccc3)nc(C)c2c1	71	-	-	-	-	-	-	MPTP swell DR=-;MPTP cs DR=-
COc1cc(S(=O)(=O)n2cnc(C)c2)ccc1Br	-	-	-	-	-	-	.
Cc1ccc(S(=O)(=O)N2CCOCC2)cc1C(=O)NC1CCCC1	-	-	-	-	-	-	.
CC1CCC(NC(=O)COc2ccc(C(=O)c3ccccc3)cc2)CC1 (stereo unspecified)	70	-	-	-	-	-	65
